# In the library only some 1.5% were active in any assay of this set; here they are far more common.
# PKA-R2B activ: activators of human PKA-R2B complex; PKA-R2B holoenzyme dissociation, Cy5-IP20 fluorescence polarization; R2B truncated from residue 108, S112A mutant; 0% DMSO only, 100% 113 µM cGMP; activation, % at 11.4 µM; actives 0.079% (n = 340,000); AID 504700;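 active = activation above a cutoff set at the mean over all compounds plus 3 SD, cut at about 18% in these data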;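 note: higher means more holoenzyme dissociation and a rise in polarization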
# Rin1 Abl inh: human Rin1-Abl interaction inhibition | TR-FRET Rin1/Abl binding, biochemical | AID 588664 | inhibition, % at 7.35 µM | actives 0.4% (n = 360,000) | P00519+Q13671; in the data active = inhibition above about 5%, passing the limit was not always enough
# Cardio protect: modulators protecting cardiomyocytes from myocardial damage; H9c2 cardiomyocytes, H2O2 injury protection, ATPLite, 2 h; protection from H2O2 cell death, % at 20 µM; actives 0.63% (n = 360,000);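 active = compounds giving at least 50% protection of heart cells from peroxide-induced death in the single-dose screen, raw or plate-pattern-corrected value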;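 note: 0% = DMSO wells with peroxide and 100% = DMSO wells without peroxide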
# TbMetRS inhib: blocks T. brucei methionyl-tRNA synthetase activity; AID 624268; actives 0.4% (n = 360,000); inhibition, % at 11.9 µM; purified T. brucei MetRS, ATP depletion, Kinase-Glo luminescence;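 active = inhibition above a per-plate cutoff of the control wells' mean inhibition plus 3 SD, cut at about 5.5% in these data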;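 note: 0% = DMSO wells median and 100% = median of wells with control inhibitor compound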
#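 System: purified T. brucei MetRS enzyme / Detection: Kinase-Glo luciferase luminescence reporting remaining unconsumed ATP / Medium: HEPES buffer with MgCl2, KCl, DTT, spermine, BSA, pyrophosphatase / Replication: singlicate, one well per compound / Evaluation: percent inhibition relative to median high and low control wells / Schedule: 2 h aminoacylation at 25 °C after 15 min preincubation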
# PKA-R1A activ: activates the PKA-R1A holoenzyme complex | activation, % at 11.4 µM | AID 504707 | P00514+P68181 | actives 0.083% (n = 340,000) | PKA-R1A dissociation, Cy5-IP20 fluorescence polarization; scaled: DMSO 0%, 113 µM cGMP 100%;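 active = percent activation above the mean of all tested compounds plus 3 SD, cut at about 19% in these data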;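 note: higher means more PKAc released from R1A so a rise in polarization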
# R2B FP artifact: FP assay interference, PKA-R2B counter-screen. shares compounds with PKA-R2B activ. FP artifact counterscreen, fluorescence polarization. activation, % at 11.4 µM. actives 6% (n = 270). AID 504796; in the data active = activation above about 20%;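 note: Cy5 labelled IP20 peptide probe with compound but no PKA protein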
# PKA-R2B act conf: confirmation of human PKA-R2B complex activators. shares compounds with PKA-R2B activ. activation, % at 11.4 µM. fluorescence polarization, activation. actives 9% (n = 270); in the data active = activation above about 19%
# * marks the source's active call; other numbers are inactive results; · = no result shown.
SMILES,PKA-R2B activ,Rin1 Abl inh,Cardio protect,TbMetRS inhib,PKA-R1A activ,R2B FP artifact,PKA-R2B act conf
CCCc1nc2ccccc2c(C(=O)OC(C)C(=O)NCc2ccc3c(c2)OCO3)c1CC (stereo unspecified),2.5,-0.5,1.5,0.1,0.7,·,·
C#CCOCCOCCOCCNc1nc(N2CCOCC2)nc(N2CCN(C(=O)CCCCCCCCCCNC(=O)[C@@H](CCSC)n3cc(CCO)nn3)CC2)n1,3.2,1.0,9.4,-0.4,-2.6,·,·
Cc1cc(C)c(OCCn2ccnc2)c(C)c1,18.4*,2.6,-5.7,-0.3,-8.4,7.5,6.9
COCCN(C(=O)COC(=O)/C=C/c1cccs1)c1c(N)n(Cc2ccccc2)c(=O)[nH]c1=O,22.9*,2.8,0.5,-0.4,5.5,1.8,1.9
CC[C@]12c3[nH]c4ccccc4c3CCN1C(=O)C(CC(=O)NCCCN(C)C)C[C@@H]2C(=O)N1CCN(C(=O)c2ccco2)CC1 (stereo partly specified),-1.2,-2.4,5.1,-0.8,-6.5,·,·
CCOC(=O)C1=C(c2ccccc2)NC(SCC(=O)Nc2ccccc2C)=C(C#N)C1c1ccco1 (stereo unspecified),18.6*,3.6,-5.5,0.0,2.1,4.3,0.8
OCC[C@@H]1C[C@@H](O)[C@H](O)[C@@]2(Cc3ccccc3CCO2)O1,21.3*,-1.0,4.0,-0.1,-10.7,0.7,0.5
OCC[C@H]1C[C@H](O)[C@@H](O)[C@@]2(Cc3ccccc3CO2)O1,-4.1,4.7,-1.7,-0.4,0.3,·,·
CCOc1ccc(NC(=O)CSc2nnnn2-c2ccc(C(N)=O)cc2)cc1,20.8*,0.2,-3.0,-0.6,-13.3,2.3,-0.6
CC1=C(C(=O)Nc2cc(C(=O)NCCC(C)C)ccc2C)SCCO1,-4.9,3.1,-4.7,-1.9,-0.2,·,·
CCOC(=O)C1=C(c2ccccc2)NC(SCC(=O)Nc2ccc(C)cc2)=C(C#N)C1c1ccco1 (stereo unspecified),2.8,-2.9,-6.2,-0.4,-3.1,·,·
O=C(Cn1[nH]c(=O)c2ccccc2c1=O)OCC(=O)c1ccc(F)cc1,-5.8,-1.7,31.0,-0.5,-15.4,·,·
COC(=O)CN1C(=S)N(C)C(=O)C1CC(=O)Nc1ccccc1 (stereo unspecified),20.9*,-3.9,2.5,-0.8,-13.3,-1.3,-1.3
O=C(O)c1cccc(NC2=C(Cl)C(=O)c3ccccc3C2=O)c1,21.7*,-0.1,-16.3,-1.0,8.6,1.4,0.3
CCOc1cccc(C(=O)Nc2ccc3c(c2)OCCO3)c1,4.4,1.4,-14.6,-1.3,4.8,·,·
Cc1cc(N2CCCC2=O)ccc1S(=O)(=O)N1CCOCC1,23.2*,0.3,-6.6,-0.5,12.4,0.9,5.2
C#CCNC(=O)C1=C[C@@H](c2ccc3c(c2)OCO3)C[C@@H](OCc2ccc(CO)cc2)O1,21.2*,0.5,-2.4,-0.3,0.4,0.5,-1.9
CC(C)COC(=O)Cc1c(O)c2ccccc2[nH]c1=O,21.2*,-2.1,1.9,0.8,15.4,3.6,1.9
Cc1ccc(Cn2c(CN3CC(C)OC(C)C3)nc3c2c(=O)n(C)c(=O)n3C)cc1 (stereo unspecified),19.0*,1.2,16.9,-1.3,-6.1,3.3,0.8
Cc1ccc(C(C)C)c(O)c1C(=O)O,18.6*,-3.4,4.3,-1.1,-3.8,5.2,2.3
O=C(Nc1ccc(S(=O)(=O)NC2=NCCCCC2)cc1)c1cc(S(=O)(=O)N2CCOCC2)ccc1F,-0.6,-2.5,-5.1,0.0,-6.3,·,·
CC(=O)Nc1ccc(NC(=O)COc2ccc(-c3ccc(C#N)cc3)cc2)cc1,7.6,-0.1,15.9,-0.6,5.7,·,·
CCn1c(=O)c(C(=O)NNS(=O)(=O)c2ccc(Cl)cc2)c(O)c2ccccc21,18.4*,3.9,-6.5,0.1,-1.7,-2.8,-1.9
CC[C@]12c3[nH]c4ccc(Cl)cc4c3CCN1C(=O)[C@@H](CC(=O)NCc1cccc(C(F)(F)F)c1)C[C@@H]2C(=O)N1CCN(C(=O)c2ccco2)CC1,-5.3,3.6,0.2,-0.6,7.3,·,·
CCOc1ccc(CC2NCCc3cc(OCC)c(OCC)cc32)cc1OCC (stereo unspecified),19.8*,0.6,-9.3,-0.6,7.8,2.4,4.5
SMILES,PKA-R2B activ,Rin1 Abl inh,Cardio protect,TbMetRS inhib,PKA-R1A activ,R2B FP artifact,PKA-R2B act conf
CC(O)CNc1ccc(-c2n[nH]c(=O)c3ccccc23)cc1[N+](=O)[O-] (stereo unspecified),-3.0,-3.3,36.1,-0.5,-1.5,·,·
COc1cccc(Nc2nc(NCCO)nc(N3CCCC3)n2)c1,22.0*,2.9,-0.2,-0.1,7.2,-1.2,1.1
COc1ccc(OC)c(C(=O)NC(CC(N)=O)c2ccc(N3CCN(c4ccccn4)CC3)c([N+](=O)[O-])c2)c1 (stereo unspecified),20.9*,-0.8,2.3,-0.1,-3.6,-2.7,1.8
O=C(CCNC(=O)c1ccc([N+](=O)[O-])cc1)NCc1cccs1,7.4,-1.2,-5.4,-0.1,11.9,·,·
O=C(N/N=C/C1CC=CCC1)c1cc(-c2cccnc2)nc2ccccc12 (stereo unspecified),-1.2,-3.3,-3.4,-0.4,-1.7,·,·
COc1ccc(C(=O)NC2(C(F)(F)F)N=C3SCCN3C2=O)cc1 (stereo unspecified),19.5*,-3.5,1.9,-0.7,-1.2,0.0,-3.0
O=C(NNC(=O)c1ccccc1O)c1ccc(NS(=O)(=O)c2ccc(F)c(F)c2)cc1,0.4,0.1,21.9,-0.2,-1.3,·,·
CCNC(=S)NNc1nc(N2CCOCC2)nc(N2CCOCC2)n1,19.0*,-3.0,5.0,-0.1,-9.9,1.4,0.6
O=C(COC(=O)c1ccccc1O)NC1CCCc2ccccc21 (stereo unspecified),21.1*,-1.1,6.0,0.0,1.4,1.8,4.6
CC1(C)Cc2c(c(N3CCOCC3)nc3sc4c(NCCN)ncnc4c23)CO1,-13.0,1.2,-14.1,-0.5,-6.7,·,·
CCCC(c1nnnn1CC(=O)OCC)N(Cc1cc2c(C)cc(C)cc2[nH]c1=O)C1CCCC1 (stereo unspecified),18.6*,1.3,24.4,-0.8,7.4,3.6,-1.1
CC1=NN(c2nc(-c3ccc(Cl)cc3)cs2)C(=O)C1,19.9*,2.7,2.5,-0.4,5.9,0.5,3.7
COc1ccccc1C(c1nnnn1Cc1ccccc1)N1CCN(C2CCCC2)CC1 (stereo unspecified),-4.7,-1.0,15.1,0.5,1.6,·,·
CCc1nc2ccccc2c(C(=O)OCC(=O)NCCCN2CCCC2=O)c1C,19.1*,-0.7,9.3,0.1,7.3,-0.1,-2.8
CCOc1cc(C(=O)N(C)CC(=O)Nc2cccc(F)c2)ccc1OCC(=O)N1CCCCC1,-5.1,0.5,10.7,-0.2,-6.8,·,·
CNC(=S)NNc1nc(N2CCOCC2)nc(N2CCOCC2)n1,-5.8,2.0,7.9,-1.3,-6.3,·,·
O=C(COc1ccc(Cl)cc1Cl)OCC(=O)c1ccc[nH]1,5.3,2.8,6.5,0.7,5.7,·,·

# Source: PubChem BioAssay
